Measurements: ChEMBL document CHEMBL4393663, “Targeting gliomas with triazene-based hybrids: Structure-activity relationship, mechanistic study and stability” (Eur J Med Chem, 2019)
The source made the active and inactive calls. No cut-off for these calls is given here.

System: not listed separately
Assay: Octanol-phosphate buffered saline distribution coefficient, log D of compound at pH 7.4 at 1 mg shake for 30 mins and measured after 48 hrs by HPLC analysis
Format: physicochemical
Conditions: not given

logD at 30 min | Compound
4.62 | CCCC(CCC)C(=O)N(C)/N=N/c1ccc(Cl)cc1
4.84 | CCCC(CCC)C(=O)N(C)/N=N/c1ccc(C#N)cc1
3.68 | CCCC(CCC)C(=O)N(C)/N=N/c1ccc(C(N)=O)cc1
4.56 | CCCC(CCC)C(=O)N(C)/N=N/c1ccc(C(C)=O)cc1

System: not listed separately
Assay: Drug metabolism assessed as Cu2+-mediated compound decomposition by measuring aniline formation at 33 uM measured at 1 min interval for 30 mins by UV-Vis spectrophotometric analysis
Conditions: not given
Procedure, shortened: (§1)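 Decomposition monitored by UV-Vis spectroscopy in methanolic solutions containing Cu2+ or Zn2+.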

Drug metabolism | Compound
Metabolite detected | CCOC(=O)c1ccc(/N=N/NC)cc1
Metabolite detected | CN=NNc1ccc(C#N)cc1

System: not listed separately
Assay: Induction of alkylation in 5'-GGGAGA-3' single stranded DNA (unknown origin) at ssDNA to compound concentration ratio of 1:3 to 1:250M incubated for 7 days by ESI-MS analysis
Conditions: not given
Procedure, shortened: (§2)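 Single-stranded oligonucleotide incubated with the compound in 10 mM ammonium bicarbonate buffer, pH 8.3, at 37 °C. Aliquots were taken at intervals and extracted three times with ethyl acetate, then centrifuged. The aqueous phase was analysed by flow-injection ESI(−) HRMS in 50:50 water/acetonitrile with 0.1% formic acid. Run in triplicate.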

Activity | Compound
inactive | CCCC(CCC)C(=O)N(C)/N=N/c1ccc(C#N)cc1

System: SH-SY5Y
Assay: Induction of apoptosis in human SH-SY5Y cells assessed as reduction in cell viability at 10 uM incubated for 48 hrs by annexinV-PE/7-AAD staining based flow cytometric analysis
Format: functional
Conditions: not given
Procedure, shortened: (§3)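 SH-SY5Y cells grown on poly-D-lysine/laminin, differentiated 7 days with 10 µM retinoic acid, then exposed 48 h. Adherent plus floating cells pooled, resuspended in PBS/1% BSA, stained annexin V-PE/7-AAD and counted by flow cytometry into viable, early apoptotic, late apoptotic/necrotic; two readings per sample; three independent experiments in duplicate.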

Compound | Activity
Cn1nnc2c(C(N)=O)ncn2c1=O [TEMOZOLOMIDE] | Active
CCCC(CCC)C(=O)N(C)/N=N/c1ccc(C#N)cc1 | Active
CCCC(CCC)C(=O)N(C)/N=N/c1ccc(C(N)=O)cc1 | Active

Target: T1, Histone deacetylase (Homo sapiens) (UniProt Q13547+O15379+Q9UBN7+Q92769+Q9UQL6+Q8WUI4+Q9BY41+Q96DB2+P56524+Q9UKV0+Q969S8)
Assay: Inhibition of HDAC in human HeLa nuclear extract assessed as enzyme residual activity at 1 uM using Boc-Lys(acetyl)-AMC as substrate and measured after 15 mins by fluorescence assay relative to control
Format: cell-free
Conditions: not given
Procedure, shortened: (§4)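 Fluorometric HDAC activity kit with HeLa nuclear extract as enzyme source; compounds from 20 mM DMSO stock, tested in duplicate. Deacetylated substrate treated with lysine developer; fluorescence read after 15 min at ex 360/em 460 nm.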

Activity [%] | Compound
10.9 | O=C(/C=C/c1ccc2c(c1)C(=O)CC1(CCN(Cc3ccccc3)CC1)C2)NO

System: GL261
Assay: Induction of apoptosis in mouse GL261 cells assessed as increase in early apoptotic cells at 10 uM incubated for 48 hrs by annexinV-PE/7-AAD staining based flow cytometric analysis
Format: functional, cell-based
Conditions: not given
Procedure, shortened: (§5)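 GL261 cells exposed 48 h; trypsinized adherent cells combined with medium cells, pelleted, resuspended in PBS/1% BSA, stained with annexin V-PE/7-AAD; flow cytometry gating viable (both negative), early apoptotic (annexin+/7-AAD−), late apoptotic/dead (both positive); two readings per sample; three independent experiments in duplicate.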

Compound | Activity
CCCC(CCC)C(=O)N(C)/N=N/c1ccc(C#N)cc1 | Active
CCCC(CCC)C(=O)N(C)/N=N/c1ccc(C(N)=O)cc1 | Active

System: SH-SY5Y
Assay: Induction of apoptosis in human SH-SY5Y cells assessed as increase in early apoptotic cells at 10 uM incubated for 48 hrs by annexinV-PE/7-AAD staining based flow cytometric analysis
Format: functional, cell-based
Conditions: not given
Procedure, shortened: as §3

Compound | Activity
Cn1nnc2c(C(N)=O)ncn2c1=O [TEMOZOLOMIDE] | Active
CCCC(CCC)C(=O)N(C)/N=N/c1ccc(C#N)cc1 | Active
CCCC(CCC)C(=O)N(C)/N=N/c1ccc(C(N)=O)cc1 | Active

Target: T1, Histone deacetylase (Homo sapiens)
Assay: Inhibition of HDAC in human HeLa nuclear extract assessed as enzyme residual activity at 100 nM using Boc-Lys(acetyl)-AMC as substrate and measured after 15 mins by fluorescence assay relative to control
Format: cell-free
Conditions: not given
Procedure, shortened: as §4

Activity [%] | Compound
52.4 | O=C(/C=C/c1ccc2c(c1)C(=O)CC1(CCN(Cc3ccccc3)CC1)C2)NO

Target: T1, Histone deacetylase (Homo sapiens)
Assay: Inhibition of HDAC in human HeLa nuclear extract assessed as enzyme residual activity at 25 uM using Boc-Lys(acetyl)-AMC as substrate and measured after 15 mins by fluorescence assay relative to control
Format: cell-free
Conditions: not given
Procedure, shortened: as §4

Activity [%] | Compound
85.8 | CCCC(CCC)C(=O)N(C)/N=N/c1ccc(Cl)cc1
98 | CCCC(CCC)C(=O)N(C)/N=N/c1ccc(C#N)cc1
91.6 | CCCC(CCC)C(=O)N(C)/N=N/c1ccc(C(N)=O)cc1
94.8 | CCCC(CCC)C(=O)N(C)/N=N/c1ccc(C(C)=O)cc1

System: GL261
Assay: Induction of morphological changes in mouse GL261 cells assessed as decrease in cell aspect ratio at 10 uM incubated for 48 hrs by Hoechst 33258 staining based fluorescence microscopic analysis
Format: functional
Conditions: not given
Procedure, shortened: (§6)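 After 48 h exposure, GL261 cells on coverslips fixed in 4% paraformaldehyde, permeabilized (0.1% Triton X-100), blocked 30 min, stained with Alexa Fluor-594 phalloidin and Hoechst 33258; ten random fields at 630×; circularity (4π·area/perimeter²) and aspect ratio traced manually on ≥120 cells per condition; three independent experiments.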

Compound | Activity
Cn1nnc2c(C(N)=O)ncn2c1=O [TEMOZOLOMIDE] | inactive
CCCC(CCC)C(=O)N(C)/N=N/c1ccc(C#N)cc1 | Active
CCCC(CCC)C(=O)N(C)/N=N/c1ccc(C(N)=O)cc1 | Active

Target: T1, Histone deacetylase (Homo sapiens)
Assay: Inhibition of HDAC in human HeLa nuclear extract assessed as enzyme residual activity at 10 nM using Boc-Lys(acetyl)-AMC as substrate and measured after 15 mins by fluorescence assay relative to control
Format: cell-free
Conditions: not given
Procedure, shortened: as §4

Activity [%] | Compound
91 | O=C(/C=C/c1ccc2c(c1)C(=O)CC1(CCN(Cc3ccccc3)CC1)C2)NO

System: not listed separately
Assay: Stability in 80% human plasma assessed as half life by HPLC analysis
Format: ADME, cell-free
Conditions: not given
Procedure, shortened: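 Plasma pooled from 13 donors (heparin), stored at −18 °C, thawed slowly, diluted to 80% v/v with 10 mM PBS pH 7.4 at 37 °C; compound added from 10 mM acetonitrile stock; aliquots taken over time, centrifuged 12000 rpm 10 min, supernatant analyzed by HPLC for half-life; duplicate or triplicate runs.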

half-life [h] | Compound
> 40 | CCCC(CCC)C(=O)N(C)/N=N/c1ccc(Cl)cc1
> 40 | CCCC(CCC)C(=O)N(C)/N=N/c1ccc(C#N)cc1
> 40 | CCCC(CCC)C(=O)N(C)/N=N/c1ccc(C(N)=O)cc1
> 40 | CCCC(CCC)C(=O)N(C)/N=N/c1ccc(C(C)=O)cc1

System: SH-SY5Y
Assay: Induction of apoptosis in human SH-SY5Y cells assessed as increase in late necrotic cells at 10 uM incubated for 48 hrs by annexinV-PE/7-AAD staining based flow cytometric analysis
Format: functional, cell-based
Conditions: not given
Procedure, shortened: as §3

Compound | Activity
Cn1nnc2c(C(N)=O)ncn2c1=O [TEMOZOLOMIDE] | Active
CCCC(CCC)C(=O)N(C)/N=N/c1ccc(C#N)cc1 | Active
CCCC(CCC)C(=O)N(C)/N=N/c1ccc(C(N)=O)cc1 | Active

System: GL261
Assay: Induction of morphological changes in mouse GL261 cells assessed as increase in cell circularity at 10 uM incubated for 48 hrs by Hoechst 33258 staining based fluorescence microscopic analysis
Format: functional
Conditions: not given
Procedure, shortened: as §6

Compound | Activity
Cn1nnc2c(C(N)=O)ncn2c1=O [TEMOZOLOMIDE] | inactive
CCCC(CCC)C(=O)N(C)/N=N/c1ccc(C#N)cc1 | Active
CCCC(CCC)C(=O)N(C)/N=N/c1ccc(C(N)=O)cc1 | Active

System: not listed separately
Assay: Stability of the compound in PBS buffer at pH 7.4 at 10^-5 M measured 5 min for 60 mins in presence of glutathione by UV-Vis spectrophotometric analysis
Format: physicochemical
Conditions: pH 7.4, 1 h, 10 µM

Stability | Compound
Stable | CCCC(CCC)C(=O)N(C)/N=N/c1ccc(C#N)cc1

System: not listed separately
Assay: Stability of compound in PBS buffer at pH 7.4 at 10^-5 M measured 5 min for 60 mins in presence of N-acetylcysteine by UV-Vis spectrophotometric analysis
Format: physicochemical
Conditions: pH 7.4, 1 h, 10 µM

Stability | Compound
Stable | CCCC(CCC)C(=O)N(C)/N=N/c1ccc(C#N)cc1

System: GL261
Assay: Induction of apoptosis in mouse GL261 cells assessed as reduction in cell viability at 10 uM incubated for 48 hrs by annexinV-PE/7-AAD staining based flow cytometric analysis
Format: functional
Conditions: not given
Procedure, shortened: as §5

Compound | Activity
CCCC(CCC)C(=O)N(C)/N=N/c1ccc(C#N)cc1 | Active
CCCC(CCC)C(=O)N(C)/N=N/c1ccc(C(N)=O)cc1 | Active

System: GL261
Assay: Induction of apoptosis in mouse GL261 cells assessed as increase in necrotic cells at 10 uM incubated for 48 hrs by annexinV-PE/7-AAD staining based flow cytometric analysis
Format: functional, cell-based
Conditions: not given
Procedure, shortened: as §5

Compound | Activity
CCCC(CCC)C(=O)N(C)/N=N/c1ccc(C(N)=O)cc1 | Active

Target: T1, Histone deacetylase (Homo sapiens)
Assay: Inhibition of HDAC in human HeLa nuclear extract assessed as enzyme residual activity at 6.25 uM using Boc-Lys(acetyl)-AMC as substrate and measured after 15 mins by fluorescence assay relative to control
Format: cell-free
Conditions: not given
Procedure, shortened: as §4

Activity [%] | Compound
93 | CCCC(CCC)C(=O)N(C)/N=N/c1ccc(Cl)cc1
99.1 | CCCC(CCC)C(=O)N(C)/N=N/c1ccc(C#N)cc1
90.5 | CCCC(CCC)C(=O)N(C)/N=N/c1ccc(C(N)=O)cc1
98.6 | CCCC(CCC)C(=O)N(C)/N=N/c1ccc(C(C)=O)cc1

System: GL261
Assay: Antiinvasive activity in mouse GL261 cells assessed as reduction in cell migration at 10 uM preincubated for 48 hrs and measured after 6 hrs by giemsa staining based Boyden chamber assay
Format: functional
Conditions: not given

Compound | Activity
Cn1nnc2c(C(N)=O)ncn2c1=O [TEMOZOLOMIDE] | Active
CCCC(CCC)C(=O)N(C)/N=N/c1ccc(C#N)cc1 | Active
CCCC(CCC)C(=O)N(C)/N=N/c1ccc(C(N)=O)cc1 | Active

System: GL261
Assay: Cytotoxicity against mouse GL261 cells assessed as reduction in cell viability incubated for 48 hrs by MTS assay
Format: functional, cell-based
Conditions: GL261, 48 h

Compound | IC50 [µM]
Cn1nnc2c(C(N)=O)ncn2c1=O [TEMOZOLOMIDE] | > 100
CCCC(CCC)C(=O)N(C)/N=N/c1ccc(Cl)cc1 | 58.4
CCCC(CCC)C(=O)N(C)/N=N/c1ccc(C#N)cc1 | > 100
CCCC(CCC)C(=O)N(C)/N=N/c1ccc(C(N)=O)cc1 | 11.9
CCCC(CCC)C(=O)N(C)/N=N/c1ccc(C(C)=O)cc1 | 47

System: not listed separately
Assay: Stability of the compound in PBS buffer at pH 7.4 assessed as half life by HPLC analysis
Format: physicochemical
Conditions: not given

half-life [h] | Compound
2 | Cn1nnc2c(C(N)=O)ncn2c1=O [TEMOZOLOMIDE]
27.3 | CCCC(CCC)C(=O)N(C)/N=N/c1ccc(Cl)cc1
> 40 | CCCC(CCC)C(=O)N(C)/N=N/c1ccc(C#N)cc1
> 40 | CCCC(CCC)C(=O)N(C)/N=N/c1ccc(C(N)=O)cc1
> 40 | CCCC(CCC)C(=O)N(C)/N=N/c1ccc(C(C)=O)cc1

System: GL261
Assay: Induction of apoptosis in mouse GL261 cells assessed as increase in late apoptotic cells at 10 uM incubated for 48 hrs by annexinV-PE/7-AAD staining based flow cytometric analysis
Format: functional, cell-based
Conditions: not given
Procedure, shortened: as §5

Compound | Activity
CCCC(CCC)C(=O)N(C)/N=N/c1ccc(C(N)=O)cc1 | Active

Target: T1, Histone deacetylase (Homo sapiens)
Assay: Inhibition of HDAC in human HeLa nuclear extract assessed as enzyme residual activity at 100 uM using Boc-Lys(acetyl)-AMC as substrate and measured after 15 mins by fluorescence assay relative to control
Format: cell-free
Conditions: not given
Procedure, shortened: as §4

Activity [%] | Compound
66.4 | CCCC(CCC)C(=O)N(C)/N=N/c1ccc(Cl)cc1
94.6 | CCCC(CCC)C(=O)N(C)/N=N/c1ccc(C#N)cc1
79.8 | CCCC(CCC)C(=O)N(C)/N=N/c1ccc(C(N)=O)cc1
85.8 | CCCC(CCC)C(=O)N(C)/N=N/c1ccc(C(C)=O)cc1

System: not listed separately
Assay: Drug metabolism assessed as Zn2+-mediated compound decomposition by measuring aniline formation at 33 uM measured at 30 mins interval for 12 hrs by UV-vis spectrophotometric analysis
Conditions: not given
Procedure, shortened: as §1

Drug metabolism | Compound
Metabolite detected | CCOC(=O)c1ccc(/N=N/NC)cc1
Metabolite detected | CN=NNc1ccc(C#N)cc1

System: not listed separately
Assay: Induction of alkylation in 5'-GGGAGA-3' single stranded DNA (unknown origin) at ssDNA to compound concentration ratio of 1:250M incubated for 1 hr by ESI-MS analysis
Conditions: not given
Procedure, shortened: as §2

Activity | Compound
Active | CN=NNc1ccc(C#N)cc1
